# According to ChEMBL document CHEMBL3272182 (J Med Chem, 1976):
# Positions of bridges follow the written chain, without caps; N, C: chain ends. Non-standard residues stand in square brackets, D forms with d. Residues, ends and D or L forms follow the SMILES beside them. Mpa = O=C(O)CCS
# Tests used:
# [1] = organism: Rattus norvegicus; assay: Vasopressor activity in rat; assay type: organism-based; details: in vivo
# [2] = organism: Rattus norvegicus; assay: Antidiuretic activity in rat; assay type: functional, Urine
# [3] = organism: Rattus norvegicus; assay: Ratio of antidiuretic activity in rat to vasopressor activity in rat; set-up: species or system Urine
# How it was run: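 Antidiuretic and vasopressor potencies were each expressed in units/mg from rat assays. The A/P value is the antidiuretic potency divided by the vasopressor potency.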
# [4] = target: T1, Oxytocin receptor (Rattus norvegicus) (UniProt P70536); assay: Activity at oxytocin receptor in rat uterus in presence of Mg2+; assay type: tissue-based
# T1 sequence (whole entry): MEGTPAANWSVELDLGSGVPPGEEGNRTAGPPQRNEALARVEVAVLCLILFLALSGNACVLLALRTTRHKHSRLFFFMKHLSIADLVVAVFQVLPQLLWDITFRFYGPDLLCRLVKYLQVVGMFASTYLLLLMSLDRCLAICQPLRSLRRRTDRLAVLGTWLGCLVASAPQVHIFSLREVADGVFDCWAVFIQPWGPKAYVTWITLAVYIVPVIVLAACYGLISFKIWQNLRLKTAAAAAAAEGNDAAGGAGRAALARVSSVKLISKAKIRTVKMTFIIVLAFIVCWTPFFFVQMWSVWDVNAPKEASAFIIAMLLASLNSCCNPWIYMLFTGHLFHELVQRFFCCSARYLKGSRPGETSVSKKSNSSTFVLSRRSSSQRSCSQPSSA
# [5] = Retardation factor of the compound by silica gel thin-layer chromatography
# [6] = target: T1, Oxytocin receptor (Rattus norvegicus); assay: Activity at oxytocin receptor in rat uterus; assay type: tissue-based
Compound,Activity [1],Activity [2],Ratio [3],Activity [4],Rf [5],Activity [6]
CC(C)[C@@H]1NC(=O)[C@H](Cc2ccccc2)NC(=O)[C@H](Cc2ccc(O)cc2)NC(=O)CCSSC[C@@H](C(=O)N2CCC[C@H]2C(=O)N[C@H](CCCNC(=N)N)C(=O)NCC(N)=O)NC(=O)[C@H](CC(N)=O)NC1=O ([Mpa]YFVNCP[dR]G-NH2; disulfide 1-6),< 0.01 U/mg,1230 U/mg,–,–,–,–
N=C(N)NCCC[C@H](NC(=O)[C@@H]1CCCN1C(=O)[C@@H]1CSSC[C@H](N)C(=O)N[C@@H](Cc2ccc(O)cc2)C(=O)N[C@@H](Cc2ccccc2)C(=O)N[C@@H](CCC(N)=O)C(=O)N[C@@H](CC(N)=O)C(=O)N1)C(=O)NCC(N)=O [VASOPRESSIN],–,323 U/mg,1,25.5 U/mg,–,–
C[C@@H](O)[C@@H]1NC(=O)[C@H](Cc2ccccc2)NC(=O)[C@H](Cc2ccc(O)cc2)NC(=O)CCSSC[C@@H](C(=O)N2CCC[C@H]2C(=O)N[C@@H](CCCN=C(N)N)C(=O)NCC(N)=O)NC(=O)[C@H](CC(N)=O)NC1=O,30 U/mg,758 U/mg,–,–,–,–
NC(=O)CC[C@@H]1NC(=O)[C@H](Cc2ccccc2)NC(=O)[C@H](Cc2ccc(O)cc2)NC(=O)CCSSC[C@@H](C(=O)N2CCC[C@H]2C(=O)N[C@H](CCCN=C(N)N)C(=O)NCC(N)=O)NC(=O)[C@H](CC(N)=O)NC1=O (stereo in doubt; 4) [DESMOPRESSIN],346 U/mg,1390 U/mg,4,–,0.18,–
N=C(N)NCCC[C@@H](NC(=O)[C@@H]1CCCN1C(=O)[C@@H]1CSSCCC(=O)N[C@@H](Cc2ccc(O)cc2)C(=O)N[C@@H](Cc2ccccc2)C(=O)N[C@@H](CCC(N)=O)C(=O)N[C@@H](CC(N)=O)C(=O)N1)C(=O)NCC(N)=O (stereo in doubt; 6),–,–,–,2.9 U/mg,–,–
N=C(N)NCCC[C@@H](NC(=O)[C@@H]1CCCN1C(=O)[C@@H]1CSSCCC(=O)N[C@@H](Cc2ccc(O)cc2)C(=O)N[C@@H](Cc2ccccc2)C(=O)N[C@@H](CCC(N)=O)C(=O)N[C@@H](CC(N)=O)C(=O)N1)C(=O)NCC(N)=O (stereo in doubt; 4),–,–,–,66 U/mg,–,47 U/mg
C[C@@H](O)[C@@H]1NC(=O)[C@H](Cc2ccccc2)NC(=O)[C@H](Cc2ccc(O)cc2)NC(=O)CCSSC[C@@H](C(=O)N2CCC[C@H]2C(=O)N[C@H](CCCNC(=N)N)C(=O)NCC(N)=O)NC(=O)[C@H](CC(N)=O)NC1=O,< 0.02 U/mg,793 U/mg,–,–,0.24,–
NC(=O)CC[C@@H]1NC(=O)[C@H](Cc2ccccc2)NC(=O)[C@H](Cc2ccc(O)cc2)NC(=O)CCSSC[C@@H](C(=O)N2CCC[C@H]2C(=O)N[C@H](CCCN=C(N)N)C(=O)NCC(N)=O)NC(=O)[C@H](CC(N)=O)NC1=O (stereo in doubt; 6) [DESMOPRESSIN],0.39 U/mg,870 U/mg,80,–,0.21,–
NC(=O)CC[C@@H]1NC(=O)[C@H](Cc2ccccc2)NC(=O)[C@H](Cc2ccc(O)cc2)NC(=O)[C@@H](N)CSSC[C@@H](C(=O)N2CCC[C@H]2C(=O)N[C@H](CCCN=C(N)N)C(=O)NCC(N)=O)NC(=O)[C@H](CC(N)=O)NC1=O,1.1 U/mg,114 U/mg,30,1.02 U/mg,0.1,0.4 U/mg
